Measured values as given in ChEMBL document CHEMBL2390836, “Synthesis and antitumor activities of naturally occurring oleanolic acid triterpenoid saponins and their derivatives” (Eur J Med Chem, 2013).

How the values were obtained:
Type in all cases: functional, cell-based
[1] = test system: HL-60; test: Cytotoxicity against human HL60 cells after 72 hrs by MTT assay; conditions: HL-60, 72 h
In short: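 HL-60 human promyelocytic leukemia cells were plated in 96 wells and treated in triplicate with graded concentrations at 37 °C for 72 h. Viability was read by MTT reduction. IC50 was obtained by the Logit method from at least three independent experiments.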

[2] = test system: A-375; test: Cytotoxicity against human A375 cells after 72 hrs by sulforhodamine B assay; conditions: A-375, 72 h
In short: (§1)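 Cells seeded in 96-well plates and exposed in triplicate to a concentration gradient at 37 °C for 72 h. Total protein staining with sulforhodamine B was the read-out. IC50 was calculated by the Logit method from at least three independent experiments.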

[3] = test system: A549; test: Cytotoxicity against human A549 cells after 72 hrs by sulforhodamine B assay; conditions: A549, 72 h; in short: as §1

Compound	IC50 [1]	IC50 [2]	IC50 [3]
C[C@@H]1O[C@H](O[C@H]2[C@H](O[C@H]3CC[C@]4(C)[C@H]5CC=C6[C@@H]7CC(C)(C)CC[C@]7(C(=O)O)CC[C@@]6(C)[C@]5(C)CC[C@H]4C3(C)C)OC[C@H](O)[C@@H]2O)[C@H](O)[C@H](O)[C@H]1O	4.2 µM	7.7 µM	17.5 µM
C[C@@H]1O[C@@H](O[C@H]2[C@H](O[C@H]3CC[C@]4(C)[C@H]5CC=C6[C@@H]7CC(C)(C)CC[C@]7(C(=O)O)CC[C@@]6(C)[C@]5(C)CC[C@H]4C3(C)C)O[C@H](CO)[C@@H](O)[C@@H]2O)[C@H](O)[C@H](O)[C@H]1O	12.9 µM	11.6 µM	23.5 µM
C[C@@H]1O[C@@H](O[C@H]2[C@@H](O[C@H]3CC[C@]4(C)[C@H]5CC=C6[C@@H]7CC(C)(C)CC[C@]7(C(=O)O)CC[C@@]6(C)[C@]5(C)CC[C@H]4C3(C)C)OC[C@H](O)[C@@H]2O)[C@H](O)[C@H](O)[C@H]1O	> 20 µM	> 20 µM	> 20 µM
C[C@@H]1O[C@@H](O[C@H]2[C@H](O[C@H]3CC[C@]4(C)[C@H]5CC=C6[C@@H]7CC(C)(C)CC[C@]7(C(=O)O)CC[C@@]6(C)[C@]5(C)CC[C@H]4C3(C)C)OC[C@@H](O)[C@@H]2O)[C@H](O)[C@H](O[C@@H]2O[C@H](CO)[C@@H](O[C@@H]3O[C@H](CO)[C@@H](O)[C@H](O)[C@H]3O)[C@H](O)[C@H]2O)[C@H]1O	2.5 µM	6.1 µM	7.8 µM
C[C@@H]1O[C@@H](O[C@H]2[C@@H](O)[C@@H](CO)O[C@@H](O[C@H]3CC[C@]4(C)[C@H]5CC=C6[C@@H]7CC(C)(C)CC[C@]7(C(=O)O)CC[C@@]6(C)[C@]5(C)CC[C@H]4C3(C)C)[C@@H]2O)[C@H](O)[C@H](O)[C@H]1O	> 20 µM	15.4 µM	15.2 µM
